# Source: PubChem (Broad Institute)
# Many of the other results were omitted from the sample, so hits are more common in it than they were.
# IDH1 R132H inh: blocks human IDH1 R132H reductase activity; actives 0.18% (n = 70,000); O75874; AID 624101; inhibition, % at 10 µM; diaphorase/resazurin fluorescence, 60 min; in the data active = inhibition above about 34%; inconclusive = no clear call, values can overlap the other calls; inactive = below about 11%;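 note: 0% = DMSO and 100% = no enzyme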
# Target sequence (O75874 whole entry R132H): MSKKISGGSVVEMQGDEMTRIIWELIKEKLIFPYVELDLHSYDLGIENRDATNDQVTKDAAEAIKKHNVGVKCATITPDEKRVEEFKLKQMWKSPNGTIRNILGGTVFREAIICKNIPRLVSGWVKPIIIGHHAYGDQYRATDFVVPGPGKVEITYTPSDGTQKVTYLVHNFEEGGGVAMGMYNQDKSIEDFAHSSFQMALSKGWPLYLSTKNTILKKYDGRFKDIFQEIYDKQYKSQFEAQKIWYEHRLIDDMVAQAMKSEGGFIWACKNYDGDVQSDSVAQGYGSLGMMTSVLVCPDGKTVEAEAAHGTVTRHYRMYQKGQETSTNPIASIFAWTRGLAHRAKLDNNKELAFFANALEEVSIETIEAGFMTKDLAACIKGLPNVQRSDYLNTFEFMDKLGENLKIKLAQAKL
# T cruzi growth-1: T. cruzi proliferation inhibition. T. cruzi beta-gal in NIH3T3, GalScreen luminescence, 90 h. inhibition, % at 8.34 µM. actives 5.9% (n = 77,000). AID 624255;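 active = mean inhibition above about 93%, with at least 55% of replicates each passing it, limit read from the data, passing the limit was not always enough; inconclusive = only one of those two conditions holds; inactive = neither condition holds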
# KDM4C inh: inhibitors of human demethylase GASC-1 KDM4C | Q9H3R0 | GST-KDM4C 2-372, H3K9me3 peptide, LANCE TR-FRET | inhibition, % at 12.5 µM | actives 0.15% (n = 96,000) | AID 720574;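 active = mean replicate inhibition above about 25%, with at least 55% of replicates also reaching it, limit read from the data, passing the limit was not always enough; inconclusive = only one of those two conditions met; inactive = neither condition met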
#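 System – N-terminal GST-fused human GASC-1 (KDM4C) fragment, residues 2-372 · Input – enzyme final amount 10 nM · Technique – LANCE TR-FRET, Eu antibody, ULight-streptavidin, EDTA, ex 340 nm, em 618/671 nm · Medium – HEPES buffer, pH 7.5, plus ascorbate · Incubation – enzyme reaction 30 min, then detection 60 min, both room temperature · Reagent – H3K9me3 peptide with Fe(II)/2OG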
# T cruzi growth-2: inhibitors of T. cruzi proliferation. T. cruzi beta-gal in NIH3T3, GalScreen luminescence, 90 h. shares compounds with T cruzi growth-1. actives 72% (n = 5,600). inhibition, % at 8.35 µM;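 active = mean replicate inhibition above about 95% and at least 55% of replicates individually reaching it, limit read from the data; inconclusive = only one of the two criteria is met; inactive = neither criterion is met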
# T cruzi growth-3: inhibitors of T. cruzi proliferation; T. cruzi beta-gal in NIH3T3, GalScreen luminescence, 90 h; inhibition, % at 2.09 µM; AID 651740; actives 21% (n = 5,600); shares compounds with T cruzi growth-1;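 active = mean inhibition above about 95%, with at least 55% of replicates also reaching it, limit read from the data; inconclusive = meets just one of the two conditions; inactive = meets neither condition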;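 note: plate controls were neutral control median for no effect and positive control median for full effect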
# NIH3T3 tox: NIH/3T3 (mouse) viability loss. shares compounds with T cruzi growth-1. NIH/3T3 viability, CellTiter-Glo ATP luminescence, 90 h. cytotoxicity (signal decrease), % at 8.35 µM. actives 14% (n = 5,600). AID 651742;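 active = mean signal decrease across replicates above about 35% based on untreated-well scatter, with enough replicates individually passing, limit read from the data; inconclusive = no rule stated though some were filed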;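 note: 0% = median of neutral control wells and 100% = median of positive control wells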
# 3T3 cytotox 2: cytotoxicity in mouse NIH/3T3 fibroblasts | NIH/3T3 viability, CellTiter-Glo ATP luminescence, 90 h | inhibition, % at 24.9 µM | AID 651744 | shares compounds with T cruzi growth-1 | actives 56% (n = 5,600);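 active = mean loss of cell viability signal at or above a set limit, and enough replicates individually reaching it; inconclusive = meets only the mean limit or only the replicate share; inactive = meets neither condition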;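 note: 0% = median of neutral control wells and 100% = median of positive control wells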
# * = called active by the depositor; ? = inconclusive; / = not tested or not shown.
SMILES,IDH1 R132H inh,T cruzi growth-1,KDM4C inh,T cruzi growth-2,T cruzi growth-3,NIH3T3 tox,3T3 cytotox 2
CC(C)C#Cc1ccc2c(c1)O[C@@H](CN(C)C(=O)Nc1ccccc1)[C@H](C)CN([C@@H](C)CO)S2(=O)=O,/,/,-0.3,/,/,/,/
COCC#Cc1ccc2c(c1)O[C@H](CN(C)Cc1ccc3c(c1)OCO3)[C@@H](C)CN([C@@H](C)CO)S2(=O)=O,0.1,/,3.8,/,/,/,/
CCCNC(=O)C[C@H]1CC[C@H]2[C@@H](COC[C@H](O)CN2Cc2cccc(F)c2)O1,/,-17.9,1.8,/,/,/,/
CCS(=O)(=O)N1CCCCN2[C@H](CO)[C@H](c3ccc(-c4cccc(C#N)c4)cc3)[C@@H]2C1,/,91.5,-1.2,/,/,/,/
O=S(=O)(c1ccc(F)cc1)N1CC[C@H]2[C@H](CO)Nc3ccc(-c4ccccc4F)cc3[C@H]21,/,25.6,-1.1,/,/,/,/
C[C@@H]1CCCCO[C@H](CN(C)C(=O)Nc2ccc(F)cc2)[C@H](C)CN([C@@H](C)CO)C(=O)c2cc(NC(=O)c3ccccc3)ccc2O1,/,86.1,0.5,/,/,/,/
COCCNC[C@H]1[C@@H](c2ccccc2)[C@@H](CO)N1c1nc(C)c(C)s1,/,103.0*,-0.3,82.8,39.1,-34.6,-7.1
CCCNC(=O)C[C@@H]1CC[C@@H]2[C@@H](COc3ccc(NC(=O)c4cccc(OC)c4)cc3C(=O)N2C)O1,/,-63.7,-1.1,/,/,/,/
C[C@@H]1CCCCO[C@@H](CN(C)CC2CCCCC2)[C@@H](C)CN([C@@H](C)CO)C(=O)c2cc(NC(=O)Nc3ccc4c(c3)OCO4)ccc2O1,/,91.9,15.7,/,/,/,/
Cc1ccc(-c2ccc3c(c2)O[C@H](CN(C)Cc2cncnc2)[C@@H](C)CN([C@H](C)CO)S3(=O)=O)cc1,-0.5,102.3*,-0.6,101.8*,76.8,41.5*,65.3*
CO[C@H]1CN(C)C(=O)c2cc(NC(=O)C3CC3)ccc2OC[C@H](C)N(Cc2cncnc2)C[C@@H]1C,0.4,15.0,1.6,/,/,/,/
C[C@H]1CN([C@@H](C)CO)S(=O)(=O)c2ccc(C#Cc3ccncc3)cc2O[C@H]1CN(C)C(=O)Nc1ccc2c(c1)OCO2,/,40.7,1.5,/,/,/,/
Cc1noc(C)c1S(=O)(=O)N(C)C[C@@H]1OCCCC[C@@H](C)Oc2ccc(NC(=O)Nc3cccc4ccccc34)cc2C(=O)N([C@@H](C)CO)C[C@H]1C,5.1,103.9*,-3.1,84.3,54.6,-14.2,-5.2
COCC#Cc1ccc2c(c1)O[C@H](CN(C)Cc1ccccc1)[C@@H](C)CN([C@@H](C)CO)S2(=O)=O,-0.9,?,-1.8,101.9*,72.4,20.9,104.1*
C[C@H](CO)N1C[C@H](C)[C@H](CN(C)C(=O)c2ccc3c(c2)OCO3)Oc2cc(/C=C/c3ccccc3)ccc2S1(=O)=O,2.7,105.7*,-1.5,104.4*,91.6,19.2,27.2*
COc1ccc(CN(C)C[C@H]2Oc3c(NC(=O)c4nc5ccccc5s4)cccc3C(=O)N([C@H](C)CO)C[C@@H]2C)cc1,-1.1,?,0.4,90.0,73.6,3.5,10.7
Cc1sc2ncnc(NCCCN3CCOCC3)c2c1-c1ccccc1,0.9,/,/,/,/,/,/
C[C@@H]1CN([C@H](C)CO)C(=O)c2cccc(NC(=O)c3nc4ccccc4s3)c2O[C@@H]1CN(C)Cc1ccc(-c2ccccc2)cc1,1.7,110.8*,1.2,106.8*,71.2,4.3,-9.4
C[C@@H]1CCCCO[C@H](CN(C)Cc2ccncc2)[C@H](C)CN([C@H](C)CO)C(=O)c2cc(NC(=O)NC3CCCCC3)ccc2O1,7.2,92.4,5.7,/,/,/,/
CCCC#Cc1ccc2c(c1)O[C@@H](CN(C)Cc1ccc3c(c1)OCO3)[C@H](C)CN([C@H](C)CO)S2(=O)=O,-5.5,100.7*,2.3,?,103.7*,59.2*,102.8*
COc1ccc(S(=O)(=O)Nc2ccc3c(c2)C(=O)N([C@H](C)CO)C[C@@H](C)[C@H](CN(C)S(=O)(=O)c2ccc(F)cc2)OCCCC[C@H](C)O3)cc1,/,71.5,-1.4,/,/,/,/
CCCC#Cc1ccc([C@@H]2[C@@H](CO)N3CCCCN(S(=O)(=O)c4ccccc4C)C[C@@H]23)cc1,/,115.7*,-1.3,98.2*,78.9,17.3,101.6*
C[C@H]1CN([C@@H](C)CO)S(=O)(=O)c2ccc(C#Cc3ccccc3)cc2O[C@H]1CN(C)C(=O)Nc1ccc2c(c1)OCO2,-3.9,131.8*,-1.7,98.7*,93.2,4.2,12.5
C[C@@H]1CN([C@H](C)CO)C(=O)Cc2cc(NC(=O)Nc3cccc4ccccc34)ccc2O[C@H]1CN(C)Cc1ccccc1,-0.3,49.3,-3.9,/,/,/,/
